Experimental data as given in ChEMBL document CHEMBL2384977, “Synthesis and biological evaluation of novel styryl benzimidazole derivatives as probes for imaging of neurofibrillary tangles in Alzheimer's disease” (Bioorg Med Chem, 2013).
Activity calls are given as the source filed them. The calls are words filed in the database; no cut-off is given here.

Assays:
Brain = experiment: Ratio of drug level in ddY mouse brain at 13.2 to 20.6 kBq, iv measured at 2 mins to drug level in ddY mouse brain at 13.2 to 20.6 kBq, iv measured at 60 mins; type: ADME, organism-based; conditions: in vivo
How it was run: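 Tail-vein injection of the 125I tracer (13.2–20.6 kBq, saline with ethanol) into male 5-week-old ddY mice. The ratio is brain uptake (%ID/g) at 2 min divided by brain uptake at 60 min, from groups of 5 animals.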

[1] = biological target: T1, Amyloid-beta precursor protein (Homo sapiens, UniProt P05067); experiment: Binding affinity to amyloid beta (1 to 42) (unknown origin) aggregates assessed as apparent dissociation constant after 30 mins by fluorescence spectroscopic analysis; conditions: read-out: Kd(app)
T1 sequence (P05067 whole entry): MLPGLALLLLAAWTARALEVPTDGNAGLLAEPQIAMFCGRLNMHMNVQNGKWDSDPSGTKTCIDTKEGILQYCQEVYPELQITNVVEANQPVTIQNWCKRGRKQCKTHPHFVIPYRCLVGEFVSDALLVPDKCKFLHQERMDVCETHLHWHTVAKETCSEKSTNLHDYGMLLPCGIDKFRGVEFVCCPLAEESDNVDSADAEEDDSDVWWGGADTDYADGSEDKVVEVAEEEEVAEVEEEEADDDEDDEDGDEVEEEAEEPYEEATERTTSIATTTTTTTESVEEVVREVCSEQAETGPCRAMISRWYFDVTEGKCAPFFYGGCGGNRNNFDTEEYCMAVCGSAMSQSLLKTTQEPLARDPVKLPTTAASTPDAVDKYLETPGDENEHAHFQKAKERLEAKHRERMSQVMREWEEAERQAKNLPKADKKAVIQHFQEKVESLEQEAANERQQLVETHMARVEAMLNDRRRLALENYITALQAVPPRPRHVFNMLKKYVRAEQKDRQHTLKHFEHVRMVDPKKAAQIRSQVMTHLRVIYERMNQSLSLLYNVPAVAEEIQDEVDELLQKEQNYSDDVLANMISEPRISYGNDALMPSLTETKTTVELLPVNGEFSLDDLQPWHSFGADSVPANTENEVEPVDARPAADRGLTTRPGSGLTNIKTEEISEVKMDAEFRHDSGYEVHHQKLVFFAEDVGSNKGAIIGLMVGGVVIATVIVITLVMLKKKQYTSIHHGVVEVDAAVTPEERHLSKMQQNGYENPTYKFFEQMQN
How it was run: (§1)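 Tau: human 441-aa tau expressed in E. coli, aggregated at 1 mg/mL in MES buffer pH 6.8 with 0.1 mg/mL heparin, 37 °C for 3 days with shaking. Abeta1-42 aggregated at 0.25 mg/mL in PBS pH 7.4, 37 °C for 42 h with shaking. Aggregates at final 10 µg/mL were incubated with ligand (final 0.02–10 µM) for 30 min at room temperature. Apparent Kd was taken from fluorescence saturation curves at ex 440 nm, em 510 nm (tau) or em 480 nm (Abeta). Mean ± SEM of six independent experiments.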

[2] = biological target: T2, Microtubule-associated protein tau (Homo sapiens, UniProt P10636); experiment: Binding affinity to recombinant human tau (441 amino acid residues) aggregates expressed in Escherichia coli assessed as apparent dissociation constant after 30 mins by fluorescence spectroscopic analysis; conditions: read-out: Kd(app); how it was run: as §1
T2 sequence (P10636 whole entry): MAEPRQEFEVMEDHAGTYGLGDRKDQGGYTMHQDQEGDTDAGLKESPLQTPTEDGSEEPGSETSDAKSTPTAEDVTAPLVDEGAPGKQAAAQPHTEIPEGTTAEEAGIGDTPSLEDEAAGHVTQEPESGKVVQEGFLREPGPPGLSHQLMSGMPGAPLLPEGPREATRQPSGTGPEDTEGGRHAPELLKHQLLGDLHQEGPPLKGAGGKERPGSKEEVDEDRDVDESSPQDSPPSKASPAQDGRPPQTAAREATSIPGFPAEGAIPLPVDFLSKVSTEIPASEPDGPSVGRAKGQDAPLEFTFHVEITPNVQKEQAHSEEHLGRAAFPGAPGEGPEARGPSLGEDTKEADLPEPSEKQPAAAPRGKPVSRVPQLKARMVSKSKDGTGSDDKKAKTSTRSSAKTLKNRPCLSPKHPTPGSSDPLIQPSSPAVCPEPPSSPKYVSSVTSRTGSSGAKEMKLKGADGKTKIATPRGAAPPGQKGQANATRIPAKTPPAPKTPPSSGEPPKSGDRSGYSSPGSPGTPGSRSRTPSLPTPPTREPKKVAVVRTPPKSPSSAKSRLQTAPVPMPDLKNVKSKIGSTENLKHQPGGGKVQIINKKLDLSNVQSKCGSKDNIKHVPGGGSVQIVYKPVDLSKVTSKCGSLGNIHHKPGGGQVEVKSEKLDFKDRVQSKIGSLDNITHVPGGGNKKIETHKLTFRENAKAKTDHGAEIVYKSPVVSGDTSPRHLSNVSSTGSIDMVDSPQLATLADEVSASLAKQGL

Homo sapiens = organism: Homo sapiens; experiment: Selectivity ratio of Kd(app) for amyloid beta (1 to 42) (unknown origin) aggregates to Kd(app) for recombinant human tau (441 amino acid residues) aggregates
How it was run: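 Human 441-aa tau, expressed in E. coli, was aggregated at 1 mg/mL (MES pH 6.8, 0.1 mg/mL heparin, 37 °C, 3 days, shaking). Aβ1–42 was aggregated at 0.25 mg/mL (PBS pH 7.4, 37 °C, 42 h). Aggregates were incubated 30 min at room temperature with ligand, and fluorescence read at ex 440 nm, em 510 nm (tau) or 480 nm (Aβ). Apparent Kd came from saturation curves over six independent experiments, and the ratio is Kd(Aβ)/Kd(tau).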

[3] = biological target: T2, Microtubule-associated protein tau; experiment: Binding affinity to hyperphosphorylated tau protein in entorhinal cortex of alzheimer disease patient brain at 300 uM after 30 mins by fluorescence microscopic analysis; type: tissue-based
How it was run: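 Deparaffinized entorhinal cortex section from the same AD patient, incubated 30 min with ligand in 50% ethanol, then washed 30 s in ethanol. Imaged by fluorescence microscopy (excitation 450–490 nm, emission 510–560 nm). Spots were matched to Thioflavin S staining of the same patient's section.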

[4] = biological target: T1, Amyloid-beta precursor protein; experiment: Binding affinity to amyloid beta (1 to 42) in alzheimer disease patient brain by immunohistochemical staining analysis; conditions: tested as the 125I-labelled form
How it was run: (§2)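 Autoradiography on 6-µm deparaffinized paraffin serial sections from an autopsy-confirmed AD case; control brain section also run. [125I]SBIM-3 (92.5 kBq/100 µL) for 1 h at room temperature, 50% EtOH for 2 h, water wash 30 s, then imaging plate exposure overnight. Labelling was compared with adjacent sections immunostained for phospho-tau (AT8) or Aβ1–42 (BC05).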

[5] = biological target: T2, Microtubule-associated protein tau; experiment: Binding affinity to hyperphosphorylated tau protein in alzheimer disease patient brain by immunohistochemical staining analysis; conditions: tested as the 125I-labelled form; how it was run: as §2

Ratio (Brain) | Kd [1] [µM] | Kd [2] [µM] | Selectivity ratio (Homo sapiens) | Activity [3] | Activity [4] | Activity [5] | SMILES
0.33 |  |  |  |  |  |  | CNc1ccc(/N=N/c2nc3ccc([125I])cc3s2)cc1
0.3 |  |  |  |  |  |  | Nc1ccc(/N=N/c2nc3ccc([125I])cc3s2)cc1
 | 0.42 | 0.45 | 0.93 |  |  |  | CNc1ccc(/C=C/c2nc3ccc(I)cc3[nH]2)cc1
 | 0.82 | 0.3 | 2.73 | Active | Active | Active | CN(C)c1ccc(/C=C/c2nc3ccc(I)cc3[nH]2)cc1
